In BindingDB's records for doi:10.1016/j.ejmech.2009.05.023 (Sun Yat-Sen University, 2009):

Target: T1, Polyphenol oxidase 2 (Agaricus bisporus, UniProt O42713)
T1 sequence (O42713 whole entry): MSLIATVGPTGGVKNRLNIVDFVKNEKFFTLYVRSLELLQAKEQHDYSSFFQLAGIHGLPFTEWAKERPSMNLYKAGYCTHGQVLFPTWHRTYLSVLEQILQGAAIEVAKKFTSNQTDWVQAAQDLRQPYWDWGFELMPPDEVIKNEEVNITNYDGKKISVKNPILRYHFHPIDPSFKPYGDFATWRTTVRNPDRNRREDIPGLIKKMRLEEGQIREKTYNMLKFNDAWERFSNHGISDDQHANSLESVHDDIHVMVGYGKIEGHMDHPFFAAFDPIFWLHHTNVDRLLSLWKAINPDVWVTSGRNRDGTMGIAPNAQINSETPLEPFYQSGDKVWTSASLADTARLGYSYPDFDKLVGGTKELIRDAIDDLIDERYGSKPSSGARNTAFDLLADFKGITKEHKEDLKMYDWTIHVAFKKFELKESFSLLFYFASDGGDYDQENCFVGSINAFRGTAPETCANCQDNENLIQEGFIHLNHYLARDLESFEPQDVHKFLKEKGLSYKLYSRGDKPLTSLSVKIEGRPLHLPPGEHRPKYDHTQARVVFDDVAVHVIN
Experiment: Inhibition of mushroom tyrosinase
Summary of the method: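 Mushroom tyrosinase diphenolase assay: 1 mL reaction with 0.5 mM L-DOPA in 50 mM sodium phosphate buffer, pH 6.8, enzyme final 0.5 mg/mL, 25 °C. Compounds dissolved in DMSO (2.0% final); DMSO-only controls run. Dopachrome formation followed at 475 nm for 1 min. IC50 interpolated from dose–response curves; means of three experiments.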

O=c1[nH]c(O)c(Cc2ccc(O)cc2)c(=O)[nH]1 [5-(4-Hydroxybenzyl)pyrimidine-2,4,6(1H,3H,5H)-trione]
IC50: > 200 µM

CCCCOCCOc1ccc(Cc2c(O)[nH]c(=O)[nH]c2=O)cc1 [5-(4-(2-Butoxyethoxy)benzyl)pyrimidine-2,4,6(1H,3H,5H)-trione]
IC50: > 200 µM

O=c1cc(O)[nH]c(=O)[nH]1 [Barbituric acid]
IC50: > 200 µM

COCCOCCOc1ccc(Cc2c(O)[nH]c(=O)[nH]c2=O)cc1 [5-(4-(2-(2-Methoxyethoxy)ethoxy)benzyl)pyrimidine-2,4,6(1H,3H,5H)trione]
IC50: > 200 µM

O=c1[nH]c(O)c(Cc2ccc(OCCO)cc2)c(=O)[nH]1 [5-(4-(2-Hydroxyethoxy)benzyl)pyrimidine-2,4,6(1H,3H,5H)-trione]
IC50: > 200 µM

COCCOc1ccc(Cc2c(O)[nH]c(=O)[nH]c2=O)cc1 [5-(4-(2-Methoxyethoxy)benzyl)pyrimidine-2,4,6(1H,3H,5H)-trione]
IC50: > 200 µM

COCCCCOc1ccc(Cc2c(O)[nH]c(=S)[nH]c2=O)cc1 [5-(4-(4-Methoxybutoxy)benzyl)-2-thioxodihydropyrimidine-4,6(1H,5H)-dione]
IC50: > 200 µM

Oc1cc(O)nc(S)n1 [Thiobarbituric]
IC50: > 200 µM
